Results from ChEMBL document CHEMBL1145382, “Novel ergopeptides as dual ligands for adenosine and dopamine receptors” (J Med Chem, 2007).
Active and inactive are the calls of the source. The calls are words filed in the database; no cut-off is given here. Non-standard residues stand in square brackets, D forms with d. Residues, ends and D or L forms follow the SMILES beside them. Phe(4-NO2) = N[C@@H](Cc1ccc([N+](=O)[O-])cc1)C(=O)O; Phe(4-F) = N[C@@H](Cc1ccc(F)cc1)C(=O)O; hCha = N[C@@H](CCC1CCCCC1)C(=O)O

Experiments:
[1] = molecular target: D(1A) dopamine receptor (Homo sapiens) (UniProt P21728); assay: Displacement of [3H]SCH 23390 from dopamine D1 receptor in lamb striatum membrane at 50 uM after 1 hr; format: cell membranes; details: Ovis aries, target entry is the homologue from another species
Sequence of D(1A) dopamine receptor (Homo sapiens) (P21728 whole entry): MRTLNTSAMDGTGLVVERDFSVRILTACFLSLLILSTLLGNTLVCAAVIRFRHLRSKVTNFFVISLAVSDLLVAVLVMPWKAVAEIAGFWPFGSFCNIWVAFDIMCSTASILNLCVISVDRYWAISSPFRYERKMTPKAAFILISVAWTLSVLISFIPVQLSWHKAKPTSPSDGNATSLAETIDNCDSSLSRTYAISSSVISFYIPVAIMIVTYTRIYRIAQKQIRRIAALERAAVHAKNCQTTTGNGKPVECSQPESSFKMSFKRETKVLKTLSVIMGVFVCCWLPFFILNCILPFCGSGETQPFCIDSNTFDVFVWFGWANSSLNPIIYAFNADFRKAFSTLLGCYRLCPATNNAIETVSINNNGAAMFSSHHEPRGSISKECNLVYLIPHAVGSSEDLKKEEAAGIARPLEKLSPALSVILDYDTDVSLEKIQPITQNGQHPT
Summary of the method: (§1)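 Single-concentration screen at 50 µM ergopeptide on lamb striatal membranes (0.5 mg protein/mL), 22 °C, 50 mM Tris-HCl pH 7.4. Radioligands: [3H]SCH 23390 1.2 nM (D1), [3H]YM 09151-2 0.9 nM (D2), [3H]R-PIA 2.2 nM (A1, with MgCl2 and ADA), [3H]CGS 21680 20.1 nM (A2A, with MgCl2 and ADA). Specific binding displaced, after filtration and scintillation counting.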

[2] = molecular target: D(2) dopamine receptor (Homo sapiens) (UniProt P14416); assay: Displacement of [3H]YM 09151-2 from dopamine D2 receptor in lamb striatum membrane at 50 uM after 2 hrs; format: cell membranes; details: Ovis aries, target entry is the homologue from another species; summary of the method: as §1
Sequence of D(2) dopamine receptor (Homo sapiens) (P14416 whole entry): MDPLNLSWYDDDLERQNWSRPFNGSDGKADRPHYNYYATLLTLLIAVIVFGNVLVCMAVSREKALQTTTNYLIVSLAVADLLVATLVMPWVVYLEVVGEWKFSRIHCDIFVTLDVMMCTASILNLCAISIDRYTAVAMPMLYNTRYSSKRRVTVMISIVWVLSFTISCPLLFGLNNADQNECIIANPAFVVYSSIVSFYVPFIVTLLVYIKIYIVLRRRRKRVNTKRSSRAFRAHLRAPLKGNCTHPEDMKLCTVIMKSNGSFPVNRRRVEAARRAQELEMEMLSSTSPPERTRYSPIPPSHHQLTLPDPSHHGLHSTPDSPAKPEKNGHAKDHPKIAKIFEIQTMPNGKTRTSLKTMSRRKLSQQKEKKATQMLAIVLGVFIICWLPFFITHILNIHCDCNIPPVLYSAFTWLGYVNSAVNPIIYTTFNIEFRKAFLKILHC

Adenosine receptor A2a [3] = molecular target: T1, Adenosine receptor A2a (Homo sapiens, UniProt P29274); assay: Displacement of [3H]CGS 21680 from adenosine A2A receptor in lamb striatum membrane at 50 uM after 2 hrs; format: cell membranes; details: Ovis aries, target entry is the homologue from another species; summary of the method: as §1
T1 sequence (P29274 whole entry): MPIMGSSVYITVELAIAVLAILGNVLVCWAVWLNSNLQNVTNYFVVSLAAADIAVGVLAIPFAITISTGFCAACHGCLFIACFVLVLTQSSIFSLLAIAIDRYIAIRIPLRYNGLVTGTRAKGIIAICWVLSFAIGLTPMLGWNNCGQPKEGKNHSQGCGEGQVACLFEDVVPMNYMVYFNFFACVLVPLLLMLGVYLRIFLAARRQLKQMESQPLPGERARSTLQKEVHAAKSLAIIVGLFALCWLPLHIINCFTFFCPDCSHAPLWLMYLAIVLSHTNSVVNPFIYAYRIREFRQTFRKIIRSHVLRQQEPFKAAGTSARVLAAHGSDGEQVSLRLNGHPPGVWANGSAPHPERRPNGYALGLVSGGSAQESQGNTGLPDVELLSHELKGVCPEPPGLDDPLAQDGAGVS

[4] = molecular target: T2, Adenosine receptor A1 (Homo sapiens) (UniProt P30542); assay: Displacement of [3H]R-PIA from adenosine A1 receptor in lamb striatum membrane at 50 uM after 1 hr; format: cell membranes; details: Ovis aries, target entry is the homologue from another species; summary of the method: as §1
T2 sequence (whole entry): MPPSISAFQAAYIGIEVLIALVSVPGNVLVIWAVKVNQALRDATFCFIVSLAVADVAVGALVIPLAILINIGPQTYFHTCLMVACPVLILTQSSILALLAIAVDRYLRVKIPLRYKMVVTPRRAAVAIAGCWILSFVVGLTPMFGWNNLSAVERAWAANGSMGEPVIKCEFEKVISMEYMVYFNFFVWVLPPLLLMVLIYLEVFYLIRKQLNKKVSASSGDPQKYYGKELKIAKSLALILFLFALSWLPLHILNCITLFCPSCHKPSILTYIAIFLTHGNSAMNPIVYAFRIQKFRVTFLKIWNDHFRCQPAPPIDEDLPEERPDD

[5] = molecular target: D(2) dopamine receptor (Homo sapiens) (UniProt P14416); assay: Agonist activity at dopamine D2 receptor in SH-SY5Y cells assessed as inhibition of forskolin-activated intracellular cAMP production at 50 uM; format: functional, cell-based
Summary of the method: (§2)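 SH-SY5Y cells expressing human D2LR, preincubated 5-10 min at 22 °C with 5 µM ZM to block A2AR. Then 50 µM zardaverine, 10 µM forskolin, and 50 µM ergopeptide, with or without 150 nM quinpirole or 50 µM raclopride. 35 min total. cAMP by enzyme immunoassay. Three to six determinations, t test.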

Adenosine receptor A2a [6] = molecular target: T1, Adenosine receptor A2a; assay: Agonist activity at adenosine A2A receptor in SH-SY5Y cells assessed as CGS-induced intracellular cAMP production at 50 uM; format: functional, cell-based
Summary of the method: (§3)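 SH-SY5Y neuroblastoma cells, endogenous A2AR, stably carrying human D2LR. Serum-starved 12-16 h, in HBSS with 50 µM zardaverine for 10 min, then 50 µM ergopeptide, alone or with the A2AR agonist CGS. 35 min total incubation. cAMP by competitive enzyme immunoassay. Three to six determinations, Student's t test.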

[7] = molecular target: T2, Adenosine receptor A1 (Homo sapiens); assay: Agonist activity at adenosine A1 receptor transfected in mouse L(tk-) cells assessed as decrease in forskolin-induced cAMP levels; format: functional, cell-based
Summary of the method: (§4)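 Mouse Ltk- fibroblasts cotransfected with human A1R and D1R, preincubated 5-10 min at 22 °C with 50 µM SCH to block D1R. Then 50 µM zardaverine, 10 µM forskolin, and 50 µM ergopeptide, with or without 20 nM R-PIA or 50 µM DPCPX. 35 min total. cAMP by enzyme immunoassay. Three to six determinations.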

[8] = molecular target: D(1A) dopamine receptor (Homo sapiens) (UniProt P21728); assay: Antagonist activity at dopamine D1 receptor transfected in mouse L(tk-) cells assessed as inhibition of SKF-induced stimulation of forskolin-induced cAMP levels; format: functional, cell-based
Summary of the method: (§5)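 Mouse Ltk- fibroblasts cotransfected with human A1R and D1R, serum-starved 12-16 h. In HBSS with 50 µM zardaverine, then 50 µM ergopeptide, with or without 20 nM SKF or 50 µM SCH. 35 min total incubation. cAMP by competitive enzyme immunoassay. Three to six determinations, t test.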

[9] = molecular target: T2, Adenosine receptor A1 (Homo sapiens); assay: Antagonist activity at adenosine A1 receptor transfected in mouse L(tk-) cells assessed as inhibition of R-PIA-induced decrease in forskolin-induced cAMP levels; format: functional, cell-based; summary of the method: as §4
[10] = molecular target: D(1A) dopamine receptor (Homo sapiens) (UniProt P21728); assay: Agonist activity at dopamine D1 receptor transfected in mouse L(tk-) cells assessed as stimulation of cAMP levels; format: functional, cell-based; summary of the method: as §5
Adenosine receptor A2a [11] = molecular target: T1, Adenosine receptor A2a; assay: Antagonist activity at adenosine A2A receptor in SH-SY5Y cells assessed as CGS-induced intracellular cAMP production at 50 uM; format: functional, cell-based; summary of the method: as §3
Adenosine receptor A2a [12] = molecular target: T1, Adenosine receptor A2a; assay: Displacement of [3H]CGS 21680 from adenosine A2A receptor in lamb striatum membrane after 2 hrs; format: cell membranes, Ovis aries; details: target entry is the homologue from another species
Summary of the method: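 Lamb striatal membranes (0.5 mg protein/mL), 22 °C, 50 mM Tris-HCl pH 7.4, with increasing ergopeptide concentrations. Conditions per receptor: D1 1.2 nM [3H]SCH 23390, 1 mM dopamine nonspecific. D2 0.9 nM [3H]YM 09151-2, 100 µM raclopride nonspecific. A1 2.2 nM [3H]R-PIA, 10 mM MgCl2, 0.2 U/mL ADA, 50 µM R-PIA nonspecific. A2A 20.1 nM [3H]CGS 21680, 10 mM MgCl2, 2 U/mL ADA, 1 mM CGS 21680 nonspecific. Filtration, scintillation counting. KD by nonlinear one- or two-site fit. Three to six determinations.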

[13] = molecular target: D(2) dopamine receptor (Homo sapiens) (UniProt P14416); assay: Antagonist activity at dopamine D2 receptor in SH-SY5Y cells assessed as effect on forskolin-activated intracellular cAMP production at 50 uM; format: functional, cell-based; summary of the method: as §2

SMILES | Activity [1] [%] | Activity [2] [%] | Activity (Adenosine receptor A2a [3]) [%] | Activity [4] [%] | Activity [5] | Activity (Adenosine receptor A2a [6]) | Activity [7] | Activity [8] | Activity [9] | Activity [10] | Activity (Adenosine receptor A2a [11]) | Kd (Adenosine receptor A2a [12]) [µM] | Activity [13]
CC(=O)N[C@H](C(=O)N[C@@H](Cc1ccc(F)cc1)C(=O)N1CCC[C@H]1C(N)=O)C(C)C (Ac-Val-[Phe(4-F)]-Pro-NH2) | < 40 | < 40 | < 40 | < 40 |  |  |  |  |  |  |  |  | 
CC(C)[C@H](NC(=O)[C@H](Cc1ccc([N+](=O)[O-])cc1)NC(=O)[C@@H]1C=C2c3cccc4[nH]cc(c34)C[C@H]2N(C)C1)C(=O)N1c2ccccc2C[C@H]1C(N)=O | < 40 | < 40 | < 40 | < 40 | Active | inactive | inactive | inactive | Active | Active |  |  | 
CC(C)[C@H](NC(=O)[C@H](CCC1CCCCC1)NC(=O)[C@@H]1C=C2c3cccc4[nH]cc(c34)C[C@H]2N(C)C1)C(=O)N1CCC[C@H]1C(N)=O | < 40 | < 40 | < 40 | < 40 | Active | inactive | inactive | inactive | Active | Active | Active |  | 
CC(=O)N[C@H](C(=O)N[C@@H](CCC1CCCCC1)C(=O)N1CCCC(C(N)=O)C1)C(C)C (stereo partly specified) | < 40 | < 40 | < 40 | < 40 |  |  |  |  |  |  |  |  | 
CN1C[C@H](C(=O)N[C@@H](CCC2CCCCC2)C(=O)N[C@@H](Cc2ccc(F)cc2)C(=O)N2CCC[C@H]2C(N)=O)C=C2c3cccc4[nH]cc(c34)C[C@H]21 | < 40 | < 40 | < 40 | < 40 | Active | inactive | inactive | inactive | Active | Active |  | 33 | 
CC(=O)N[C@@H](CCC1CCCCC1)C(=O)N[C@H](C(=O)N1CCC[C@H]1C(N)=O)C(C)C (Ac-[hCha]-Val-Pro-NH2) | < 40 | < 40 | < 40 | < 40 |  |  |  |  |  |  |  |  | 
CC(C)[C@H](NC(=O)[C@@H]1C=C2c3cccc4[nH]cc(c34)C[C@H]2N(C)C1)C(=O)N[C@@H](Cc1ccc(F)cc1)C(=O)N1CCC[C@H]1C(N)=O | < 40 | < 40 | < 40 | < 40 |  | inactive | inactive | inactive | Active | Active |  |  | Active
CC(=O)N[C@@H](Cc1ccc([N+](=O)[O-])cc1)C(=O)N[C@@H](CCC1CCCCC1)C(=O)N1CCCC(C(N)=O)C1 (stereo partly specified) | < 40 | < 40 | < 40 | < 40 |  |  |  |  |  |  |  |  | 
CN1C[C@H](C(N)=O)C=C2c3cccc4[nH]cc(c34)C[C@H]21 | < 40 | < 40 | < 40 | < 40 |  |  |  |  |  |  |  |  | 
CC(=O)N[C@H](C(=O)N[C@@H](CCC1CCCCC1)C(=O)N1c2ccccc2C[C@H]1C(N)=O)C(C)C | < 40 | < 40 | < 40 | < 40 |  |  |  |  |  |  |  |  | 
CC(=O)N[C@@H](Cc1ccc([N+](=O)[O-])cc1)C(=O)N[C@@H](Cc1ccc(F)cc1)C(=O)N1CCCC(C(N)=O)C1 (stereo partly specified) | < 40 | < 40 | < 40 | < 40 |  |  |  |  |  |  |  |  | 
CN1C[C@H](C(=O)N[C@@H](Cc2ccc([N+](=O)[O-])cc2)C(=O)N[C@@H](CCC2CCCCC2)C(=O)N2CCCC(C(N)=O)C2)C=C2c3cccc4[nH]cc(c34)C[C@H]21 (stereo partly specified) | < 40 | < 40 | < 40 | < 40 | Active | inactive | inactive | inactive | Active | Active |  |  | 
CC(=O)N[C@@H](CCC1CCCCC1)C(=O)N[C@@H](Cc1ccc(F)cc1)C(=O)N1CCC[C@H]1C(N)=O (Ac-[hCha]-[Phe(4-F)]-Pro-NH2) | < 40 | < 40 | < 40 | < 40 |  |  |  |  |  |  |  |  | 
CC(C)[C@H](NC(=O)[C@@H]1C=C2c3cccc4[nH]cc(c34)C[C@H]2N(C)C1)C(=O)N[C@@H](CCC1CCCCC1)C(=O)N1c2ccccc2C[C@H]1C(N)=O | < 40 | < 40 | < 40 | < 40 |  | inactive | inactive | inactive | Active | Active |  | 25 | Active
CN1C[C@H](C(=O)N[C@@H](Cc2ccc([N+](=O)[O-])cc2)C(=O)N[C@@H](Cc2ccc(F)cc2)C(=O)N2CCCC(C(N)=O)C2)C=C2c3cccc4[nH]cc(c34)C[C@H]21 (stereo partly specified) | < 40 | < 40 | < 40 | < 40 | Active | inactive | inactive | inactive | Active | Active | Active |  | 
CC(=O)N[C@@H](Cc1ccc([N+](=O)[O-])cc1)C(=O)N[C@H](C(=O)N1c2ccccc2C[C@H]1C(N)=O)C(C)C | < 40 | < 40 | < 40 | < 40 |  |  |  |  |  |  |  |  | 
CC(C)[C@H](NC(=O)[C@H]1C=C2c3cccc4[nH]cc(c34)C[C@H]2N(C)C1)C(=O)N[C@@H](Cc1ccc([N+](=O)[O-])cc1)C(=O)N1CCC[C@H]1C(N)=O | < 40 | < 40 | < 40 | < 40 | Active | inactive | inactive | inactive | Active | Active | Active |  | 
CC(C)[C@H](NC(=O)[C@@H]1C=C2c3cccc4[nH]cc(c34)C[C@H]2N(C)C1)C(=O)N[C@@H](Cc1ccc([N+](=O)[O-])cc1)C(=O)N1CCC[C@H]1C(N)=O | < 40 | < 40 | < 40 | < 40 | Active | inactive | inactive | inactive | Active | Active | Active |  | 
CC(=O)N[C@H](C(=O)N[C@@H](Cc1ccc([N+](=O)[O-])cc1)C(=O)N1CCC[C@H]1C(N)=O)C(C)C (Ac-Val-[Phe(4-NO2)]-Pro-NH2) | < 40 | < 40 | < 40 | < 40 |  |  |  |  |  |  |  |  | 
